According to publication PMC8179325 (Cell reports, 2021):
Entries after “also recorded” stand apart in the source; their conditions may differ.

Tests used:
[1] = test system: axotomized mouse dorsal root ganglia (DRG) axons; test: Axonal metabolites; assay type: cell-based; details: axonal lysates after axotomy, dose dependent
Outline: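 Mouse E13.5 DRG neurons spotted at 100,000 cells/well; test compound present at graded concentrations; all axons severed around the soma cluster at DIV6. After 4 h, cell bodies removed on ice; axons extracted in 50% MeOH with chloroform partition, then lyophilized. cADPR and NAD+ quantified by online SPE-LC-MS/MS with 2-chloroadenosine internal standard against synthetic standard curves. Reported as ng/100,000 cells; n = 3/condition.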

[2] = test system: axotomized mouse DRG neurons; test: Axon degeneration; assay type: cell-based; details: for axonal protection after axotomy: WT mouse DRG, 16 h post-axotomy
Outline: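 Mouse DRG from E13.5 C57BL/6J embryos, trypsin/EDTA-dissociated (37°C, 30 min), spotted at 5,000 cells/well on poly-D-lysine/laminin; assay at 6–7 DIV. Test compound diluted from 10 mM DMSO stock (final DMSO 0.3%), pretreated 2 h unless added after injury (e.g. 30 µM at set times). Axons cut manually with micro-surgical blade and scored for fragmentation 16 h post-axotomy.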

[3] = test system: human iPSC-derived motor neurons; test: Axon fragmentation after axotomy in human motor neurons; assay type: cell-based
Outline: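 Human iPSC-derived motor neurons spotted at 10,000 cells/well on poly-D-lysine/laminin in Complete Maintenance Medium + 5 µM DAPT; assay at 14 DIV. Test compound diluted from 10 mM DMSO stock (final DMSO 0.3%), pretreated 2 h before injury. Axons cut manually with micro-surgical blade and examined for fragmentation 16 h post-axotomy.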

[4] = test system: mouse DRG neurons; test: Rotenone-induced axonal degeneration; assay type: cell-based
Outline: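 Mouse DRG cultures at 6–7 DIV received 25 µM rotenone, either continuously or as 1- or 3-h pulses removed by gentle 3× rinsing. Test compound at 30 µM was given either as 2-h pretreatment or immediately after rotenone removal. Axonal fragmentation scored 48 h after rotenone onset; n = 4.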

[5] = test system: mouse DRG neurons; test: NfL release in response to rotenone; assay type: cell-based; details: 25 μM rotenone
Outline: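 Culture supernatants from mouse DRG neurons exposed to 25 µM rotenone, either continuously sampled over time or as 1- or 3-h pulses with collection at 48 h. Neurofilament light measured by NF-Light ELISA per the kit instructions.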

[6] = test system: mouse DRG neurons; test: Video time-lapse analysis of individual axonal blebs after rotenone pulse; assay type: cell-based
Outline: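 Mouse DRG cultures given a 3-h pulse of 25 µM rotenone, rinsed, ± 30 µM test compound, then imaged brightfield every 15 min at 20X for 48 h. A blinded observer identified blebs at 3 h, tracked them back to confirm origin from healthy axons, then forward until fragmentation, resolution or end. Data analysed by Kaplan-Meier, with percentages taken at 48 h.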

[7] = test system: mouse DRG axons; test: Mitochondrial membrane potential by TMRM fluorescence; assay type: cell-based
Outline: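 Mitochondrial membrane potential in mouse DRG axons read live as TMRM fluorescence; cells were then rinsed, fixed in 1% paraformaldehyde and immunostained for βIII-tubulin. Axotomy arm: 10 µM test compound. Rotenone arm: 3-h pulse of 25 µM rotenone, rinsed 3×, 30 µM test compound immediately afterward, imaged 48 h after rotenone onset; n = 4.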

[8] = test system: mouse DRG neurons; test: Axonal cADPR after 3-h rotenone pulse; assay type: cell-based; details: 3 h 25 μM rotenone, rinse, then 4 h compound
Outline: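 Mouse DRG cultures given a 3-h pulse of 25 µM rotenone, rinsed, then test compound added. Axonal metabolites extracted on ice: cell bodies removed, 50% MeOH, chloroform partition, lyophilization. cADPR measured by SPE-LC-MS/MS with 2-chloroadenosine internal standard against synthetic standard curves; reported as ng/100,000 cells.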

[9] = target: T1, CD38 (Homo sapiens, UniProt P28907); test: Biochemical selectivity panel
T1 sequence (P28907 1-300): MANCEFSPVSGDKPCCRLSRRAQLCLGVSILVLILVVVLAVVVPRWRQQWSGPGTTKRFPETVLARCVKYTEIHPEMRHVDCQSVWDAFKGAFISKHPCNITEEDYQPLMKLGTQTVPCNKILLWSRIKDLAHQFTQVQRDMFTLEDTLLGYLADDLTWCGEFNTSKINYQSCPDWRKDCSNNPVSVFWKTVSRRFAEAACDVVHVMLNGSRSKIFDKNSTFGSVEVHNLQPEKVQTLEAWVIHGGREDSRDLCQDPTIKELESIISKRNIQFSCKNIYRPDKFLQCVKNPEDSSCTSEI

[10] = target: T2, constitutively active SAM-TIR protein of human SARM1 (Homo sapiens, UniProt Q6SZW1); test: SAM-TIR NADase assay; assay type: biochemical
T2 sequence (Q6SZW1 409-700): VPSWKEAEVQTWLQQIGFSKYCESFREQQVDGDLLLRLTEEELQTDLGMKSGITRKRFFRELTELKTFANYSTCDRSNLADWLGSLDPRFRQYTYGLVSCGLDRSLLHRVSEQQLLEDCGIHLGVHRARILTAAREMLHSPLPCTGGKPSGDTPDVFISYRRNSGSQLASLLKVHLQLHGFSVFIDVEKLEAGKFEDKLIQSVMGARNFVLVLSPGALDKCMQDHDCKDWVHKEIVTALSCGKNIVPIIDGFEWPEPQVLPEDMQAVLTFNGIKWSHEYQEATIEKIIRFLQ

[11] = test system: mouse DRG somas; test: Neuronal cell death after rotenone pulse; assay type: cell-based; details: WT DRG, 25 µM rotenone, 48 h
Outline: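 Live mouse DRG cultures exposed to 25 µM rotenone for 48 h, then stained 20 min with 0.25 µM Cytotox Green (dead cells) and 1 µM Cytolight red. Imaged by IncuCyte at 20X, 9 fields/well; bright-field gave total cell counts and green fluorescence gave dead somas.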

[12] = 30 μM added after 3-h pulse of 25 μM rotenone

**Q.** How did the “preservation of NAD+ after axotomy” value [1] turn out when `Ic1cccc2cnccc12` [DSRM-3716, 5-iodoisoquinoline] was run?
**A.** substantial preservation of NAD^+

**Q.** And the “additional axonal protection in SARM1−/− neurons” value ([2]; SARM1−/− DRG, 30 µM, axotomy)?
**A.** did not provide benefit beyond the robust protection observed with SARM1 genetic loss of function

**Q.** What about the “axonal protection after axotomy” value [2] of the same compound?
**A.** protected axons

**Q.** What about the “axonal protection, inhibitor added after injury” value ([2]; added 5 h post-axotomy) of the same compound?
**A.** robustly protected

**Q.** What about the “protection from fragmentation after axotomy” value [3] of the same compound?
**A.** dose-dependent protection

**Q.** And the “protection from rotenone-induced axonal degeneration (pretreatment)” value ([4]; 25 μM rotenone, 48 h, 30 μM compound)?
**A.** prevented axonal degeneration to the same extent as protection observed in SARM1^−/− neurons; also recorded: robust protection

**Q.** What about the “protection from fragmentation, compound added after rotenone pulse” value ([4]; 3-h pulse 25 μM rotenone, 30 μM compound immediately after removal, 48 h) of the same compound?
**A.** protected axons from fragmentation

**Q.** And the “NfL release into culture supernatant in response to rotenone” value [5]?
**A.** can be prevented

**Q.** And the “axonal blebs induced by rotenone that fragmented (transected)” value [6, 12]?
**A.** 10%

**Q.** What about the “axonal blebs induced by rotenone that remained” value [6, 12] of the same compound?
**A.** 30%

**Q.** What about the “TMRM fluorescence (mitochondrial viability) after axotomy” value ([7]; 10 μM, axotomy) of the same compound?
**A.** preserved TMRM fluorescence; also recorded: maintained viable functional mitochondria

**Q.** And the “mitochondrial function by TMRM after rotenone pulse” value ([7]; 3-h pulse 25 μM rotenone, 30 μM compound after removal, 48 h)?
**A.** preserved mitochondrial function

**Q.** What about the “axonal levels of cADPR after rotenone pulse” value [8] of the same compound?
**A.** reduced axonal levels of cADPR

**Q.** What about the “inhibitory activity against CD38” value [9] of the same compound?
**A.** no inhibitory activity

**Q.** Which IC50 [10] does the source give for `Oc1cccc2cnccc12` [compound 3, 5-hydroxyisoquinoline] here?
**A.** 2.6 µM

**Q.** `O=C(c1cc(Cc2n[nH]c(=O)c3ccccc23)ccc1F)N1CCN(C(=O)C2CC2)CC1` [olaparib, reference compound] was tested. Which “axonal protection after axotomy” value [2] did it give?
**A.** no protection of injured axons

**Q.** Which “axonal degeneration after rotenone pulse” value ([4]; 25 μM rotenone removed after 1 h, examined at 48 h) does the source give for `C=C(C)[C@H]1Cc2c(ccc3c2O[C@@H]2COc4cc(OC)c(OC)cc4[C@@H]2C3=O)O1` [rotenone, reference compound] here?
**A.** ~ 70%

**Q.** And the “blebs transected after rotenone removal” value ([6]; 3-h pulse 25 μM rotenone, by 18 h)?
**A.** 95%

**Q.** What about the “blebs fragmented after rotenone removal” value ([6]; 3-h pulse 25 μM rotenone, by 48 h) of the same compound?
**A.** 100%

**Q.** What about the “neuronal cell death (dead somas) caused by rotenone” value [11] of the same compound?
**A.** approximately 60%
